The test system of experiment [1] is C. tropicalis KA205. In words: Agar well-diffusion, inhibition zone. Type of experiment: cell-based, Candida tropicalis. To be noted: Candida tropicalis, KA205, read-out: Average diameter of inhibition zone (ZI). An outline of the steps:
(§1)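 Clinical MDR isolates from complicated UTI patients. Suspensions were made in Tryptic Soya and Sabouraud broths from subcultures on Tryptic Soya and Sabouraud agar plates. Agar well diffusion followed CLSI guidelines, with test compounds applied at 10 μM in DMSO. Fosfomycin and fluconazole were positive controls and DMSO the negative control. Zone diameters were read in mm, in triplicate.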
In general terms: In agar diffusion tests the substance spreads into inoculated agar from a disc or well.

In experiment [2] the test system is P. mirabilis KA320. In words: Broth microdilution MIC and MBC. The format is cell-based. To be noted: Proteus mirabilis; for MIC: KA320, 24 h; for MBC: KA320, read-out: MBC/MIC.
In experiment [3] the test system is E. faecalis KA247. In words: Agar well-diffusion, inhibition zone. Type of experiment: cell-based, Enterococcus faecalis. To be noted: Enterococcus faecalis, KA247, read-out: Average diameter of inhibition zone (ZI). An outline of the steps:
as §1

The test system of experiment [4] is E. faecalis KA247. In words: Broth microdilution MIC and MBC. Type of experiment: cell-based. Conditions: Enterococcus faecalis, KA247, 24 h. (In broth dilution the organism is exposed to a series of concentrations in liquid medium.)
Experiment [5] concerns S. aureus KA112. In words: Broth microdilution MIC and MBC. To be noted: Staphylococcus aureus; for MIC: KA112, 24 h; for MBC: KA112, read-out: MBC/MIC. Type of experiment: cell-based.
Experiment [6] relates to E. coli KA780. In words: Agar well-diffusion, inhibition zone. Conditions: for zone of inhibition at 10 µM: Escherichia coli, KA780, read-out: Average diameter of inhibition zone (ZI). The format is cell-based, Escherichia coli. An outline of the steps:
as §1

The test system of experiment [7] is P. mirabilis KA320. In words: Agar well-diffusion, inhibition zone. Type of experiment: cell-based, Proteus mirabilis. To be noted: Proteus mirabilis, KA320, read-out: Average diameter of inhibition zone (ZI). The procedure, abridged: as §1
Experiment [8] deals with C. albicans KA205. In words: Broth microdilution MIC and MFC. To be noted: Candida albicans; for MIC: KA205, 24 h; for MFC: KA205, read-out: MFC/MIC. The format is cell-based.
For experiment [9], the system named is C. albicans KA205. In words: Agar well-diffusion, inhibition zone. Type of experiment: cell-based, Candida albicans. To be noted: Candida albicans, KA205, read-out: Average diameter of inhibition zone (ZI). The procedure, abridged:
as §1

For experiment [10], the system named is S. aureus KA112. In words: Agar well-diffusion, inhibition zone. Type of experiment: cell-based, Staphylococcus aureus. To be noted: Staphylococcus aureus, KA112, read-out: Average diameter of inhibition zone (ZI). An outline of the steps: as §1
The test system of experiment [11] is E. coli KA780. In words: Broth microdilution MIC and MBC. Type of experiment: cell-based. To be noted: Escherichia coli; for MIC: KA780, 24 h; for MBC: KA780, read-out: MBC/MIC.
Experiment [12] concerns C. tropicalis KA205. In words: Broth microdilution MIC and MFC. Type of experiment: cell-based. To be noted: Candida tropicalis; for MIC: KA205, 24 h; for MFC: KA205, read-out: MFC/MIC.
The test system of experiment [13] is fungal isolates. In words: Broth microdilution MIC/MFC, fungal panel. Type of experiment: cell-based.
The test system of experiment [14] is MDR bacterial and fungal isolates. In words: Broth microdilution MIC/MBC/MFC, whole panel. The format is cell-based. Conditions: bactericidal/fungicidal if MBC or MFC not greater than four times the MIC.
For experiment [15], the target named is E. coli MurA enzyme (Escherichia coli, UniProt P0A749). In words: MurA enzyme inhibition assay. Type of experiment: biochemical. Conditions: for remaining activity at 100 µM: read-out: RA (residual activity), at 100 μM.
Experiment [16] relates to BNL: mouse normal liver cells. In words: SRB cytotoxicity assay on normal cells. Type of experiment: cell-based. The procedure, abridged:
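Mouse normal liver BNL cells were grown in DMEM with 10% heat-inactivated FBS, penicillin and streptomycin, at 37 °C in 5% CO2. […] SRB assay: 10% TCA fixation at 4 °C for 1 h, 0.4% SRB for 10 min at room temperature, 1% acetic acid washes, 10 mM Tris solubilisation, absorbance at 540 nm. Mean of three, with SD.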
For orientation: The SRB assay estimates cell density from bound dye.

Each structure is given as a SMILES string. In brackets after ≈: the same amount, converted by molar mass. Read-outs that look alike come from different tables or passages of the source.

E. coli MurA enzyme, sequence (P0A749 whole entry): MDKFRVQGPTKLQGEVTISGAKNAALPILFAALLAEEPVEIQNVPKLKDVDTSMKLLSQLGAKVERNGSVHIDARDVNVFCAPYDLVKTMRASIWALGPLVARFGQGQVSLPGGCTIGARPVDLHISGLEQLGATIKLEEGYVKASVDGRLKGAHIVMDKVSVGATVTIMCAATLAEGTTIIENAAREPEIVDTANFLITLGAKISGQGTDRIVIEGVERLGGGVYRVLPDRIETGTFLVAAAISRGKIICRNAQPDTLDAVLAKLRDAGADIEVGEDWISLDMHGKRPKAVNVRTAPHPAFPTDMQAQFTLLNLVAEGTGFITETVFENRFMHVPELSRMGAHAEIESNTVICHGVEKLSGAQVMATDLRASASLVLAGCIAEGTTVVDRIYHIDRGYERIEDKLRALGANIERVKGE

In the case of `Nc1nc2c(-c3ccc([N+](=O)[O-])cc3)nn(-c3ccccc3)c2s1` [Compound 2, 3-(4-nitrophenyl)-1-phenyl-1H-pyrazolo[4,3-d]thiazol-5-amine], the zone of inhibition – broadly, the extent of the growth-free halo in a diffusion test – at 10 µM in experiment [1] is 16 ± 0.63 mm; in [3], 17 mm; in experiment [6] it was 17 ± 0.62 mm; in experiment [7], 16 ± 0.79 mm; in experiment [9], 17 ± 0.16 mm; in experiment [10], 17 ± 0.39 mm. Also, the MIC – broadly, the lowest concentration that inhibits growth of the organism – came to 8 µg/mL (≈ 23.7 µM) in experiment [2]; 8 µg/mL (≈ 23.7 µM) in experiment [4]; 8 µg/mL (≈ 23.7 µM) in experiment [5]; 1 µg/mL (≈ 2.96 µM) in experiment [8]; 4 µg/mL (≈ 11.9 µM) in experiment [11]; 1 µg/mL (≈ 2.96 µM) in experiment [12]. Moreover, the MBC in experiment [2] is 1 µg/mL (≈ 2.96 µM); in experiment [5], 0.5 µg/mL (≈ 1.48 µM); in experiment [11], 0.5 µg/mL (≈ 1.48 µM). Besides, the MFC is 0.5 µg/mL (≈ 1.48 µM) in experiment [8] and 2 µg/mL (≈ 5.93 µM) in experiment [12].
For `CCOP(=O)(OCC)C(Nc1nc2c(-c3ccc([N+](=O)[O-])cc3)nn(-c3ccccc3)c2s1)c1ccc(N(C)C)cc1` (centres unmarked) [Compound 4, Diethyl((4-(dimethylamino)phenyl)((3-(4-nitrophenyl)-1-phenyl-1H-pyrazolo[4,3-d]thiazol-5-yl)amino)methyl)phosphonate], the zone of inhibition at 10 µM in [1] turned out to be 16 ± 0.54 mm; in [3], 16 ± 0.8 mm; in [6], 17 ± 0.54 mm; in experiment [7], 16 ± 0.34 mm; in [9], 16 ± 0.67 mm; in experiment [10], 17 mm. Moreover, the MIC in experiment [2] turned out to be 16 µg/mL (≈ 26.4 µM); in experiment [4], 16 µg/mL (≈ 26.4 µM); in experiment [5] it was 8 µg/mL (≈ 13.2 µM); in [8], 2 µg/mL (≈ 3.3 µM); in experiment [11], 8 µg/mL (≈ 13.2 µM); in [12], 2 µg/mL (≈ 3.3 µM). For the same molecule, the values for the MBC in experiment [2], in experiment [5] and in experiment [11] were 1 µg/mL (≈ 1.65 µM), 2 µg/mL (≈ 3.3 µM) and 1 µg/mL (≈ 1.65 µM), respectively. Besides, the MFC in [13] is 1 to 2 µg/mL (≈ 1.65 to 3.3 µM); in experiment [8] it was 0.5 µg/mL (≈ 0.824 µM); in [12] it was 1 µg/mL (≈ 1.65 µM).
For the molecule `C[C@@H]1O[C@@H]1P(=O)(O)O` [FO, fosfomycin, reference compound], the bactericidal/fungicidal effect entry in experiment [14] was “bactericidal and fungicidal activities”. For the same molecule, the MIC in experiment [2] worked out at 16 µg/mL (≈ 116 µM); in experiment [4] it was 8 µg/mL (≈ 57.9 µM); in experiment [5], 8 µg/mL (≈ 57.9 µM); in experiment [11] it was 256 µg/mL (≈ 1850 µM). Also, the MBC is 1 µg/mL (≈ 7.24 µM) in experiment [2], 0.4 µg/mL (≈ 2.9 µM) in experiment [5] and 1 µg/mL (≈ 7.24 µM) in experiment [11]. In addition, the zone of inhibition at 10 µM stood at 17 ± 0.34 mm in experiment [3], 11 mm in experiment [6], 19 ± 0.13 mm in [7] and 18 ± 0.32 mm in experiment [10]. Also, the “Average diameter of inhibition zone (ZI)” value in experiment [6] (10 μM (DMSO), mean of three ± SEM) came to 11 ± 0.23 mm. In addition, the IC50 (in general, the point on the concentration scale where inhibition reaches its midpoint) is 52 ± 0.33 µM in experiment [15] (IC50, preincubation 0 min) and 12.7 µM in experiment [15] (IC50, preincubation 10 min). In addition, the “RA (residual activity)” value in experiment [15] (at 100 μM, preincubation 0 min) is 52 ± 0.55%. Further, the results for the remaining activity at 100 µM in [15] (preincubation 0 min) and in experiment [15] (preincubation 10 min) were < 60% and 10 ± 0.92%, respectively.
For the molecule `CCOP(=O)(OCC)C(Nc1nc2c(-c3ccc([N+](=O)[O-])cc3)nn(-c3ccccc3)c2s1)c1ccc(Cl)cc1` (centres unmarked) [Compound 3, Diethyl((4-chlorophenyl)((3-(4-nitrophenyl)-1-phenyl-1H-pyrazolo[4,3-d]thiazol-5-yl)amino)methyl)phosphonate], the zone of inhibition at 10 µM in experiment [1] stood at 17 ± 0.48 mm; in experiment [3], 18 ± 0.05 mm; in [6], 19 ± 0.14 mm; in experiment [7], 17 ± 0.71 mm; in [9], 17 ± 0.88 mm; in experiment [10] it was 18 ± 0.31 mm. The MIC worked out at 2 µg/mL (≈ 3.34 µM) in experiment [2]; 2 µg/mL (≈ 3.34 µM) in experiment [4]; 1 µg/mL (≈ 1.67 µM) in experiment [5]; 1 µg/mL (≈ 1.67 µM) in experiment [8]; 1 µg/mL (≈ 1.67 µM) in experiment [11]; 1 µg/mL (≈ 1.67 µM) in experiment [12]. The MBC in [2] stood at 1 µg/mL (≈ 1.67 µM); in experiment [5], 2 µg/mL (≈ 3.34 µM); in experiment [11], 1 µg/mL (≈ 1.67 µM). The MFC in experiment [13] is 0.5 to 1 µg/mL (≈ 0.836 to 1.67 µM); in experiment [8], 1 µg/mL (≈ 1.67 µM); in [12], 0.5 µg/mL (≈ 0.836 µM).
In the case of `O=[N+]([O-])c1ccc(-c2nn(-c3ccccc3)c3sc(NC(c4cccs4)P(=O)(Oc4ccccc4)Oc4ccccc4)nc23)cc1` (centres unmarked) [Compound 6a, Diphenyl(((3-(4-nitrophenyl)-1-phenyl-1H-pyrazolo[4,3-d]thiazol-5-yl)amino)(thiophen-2-yl)methyl)phosphonate], the zone of inhibition at 10 µM was found to be 20 ± 0.2 mm in experiment [1]; 18 ± 0.74 mm in experiment [3]; 19 ± 0.66 mm in experiment [6]; 18 ± 0.5 mm in experiment [7]; 20 ± 0.89 mm in [9]; 19 mm in [10]. The MIC in experiment [2] was 2 µg/mL (≈ 3 µM); in [4], 2 µg/mL (≈ 3 µM); in experiment [5], 1 µg/mL (≈ 1.5 µM); in experiment [8], 0.5 µg/mL (≈ 0.751 µM); in experiment [11], 1 µg/mL (≈ 1.5 µM); in experiment [12], 0.5 µg/mL (≈ 0.751 µM). The MBC in [2] was determined as 1 µg/mL (≈ 1.5 µM); in experiment [5], 1 µg/mL (≈ 1.5 µM); in experiment [11] it was 0.5 µg/mL (≈ 0.751 µM). In addition, the MFC in experiment [8] stood at 0.5 µg/mL (≈ 0.751 µM); in experiment [12], 1 µg/mL (≈ 1.5 µM).
As to `COc1cccc2c1C(=O)c1c(O)c3c(c(O)c1C2=O)C[C@@](O)(C(=O)CO)C[C@@H]3O[C@H]1C[C@H](N)[C@H](O)[C@H](C)O1` [DOX, Doxorubicin, reference compound], the midpoint of inhibition in [16], the IC50, lay at 14.7 µM.

Values taken from article PMC10685179 (RSC Advances, 2023).
